Source: ChEMBL document CHEMBL1275301, “Antihypertensive activity of newer 1,4-dihydro-5-pyrimidine carboxamides: synthesis and pharmacological evaluation” (2010)
Calls of active or inactive are those of the source. The rule behind the calls is not given here.

Tests used:
Rattus norvegicus [1] = assay: Antihypertensive activity against DOCA-salt induced hypertension in albino rat assessed as reduction in systolic blood pressure at 10 mg/kg, po after 60 mins by tail-cuff method; type: functional; settings: Artery, 1 h
Procedure, shortened: (§1)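 Rats given DOCA 20 mg/kg s.c. twice weekly in olive oil for 4 weeks, with 1% w/v NaCl as drinking water, reaching systolic 160–180 mm Hg. Rats were trained in restrainer and tail-cuff sessions. Compounds in 0.5% CMC were dosed at 10 mg/kg by oral feeding needle, with vehicle and nifedipine groups. BP was read before dosing and after, with the tail warmed at 37 °C for 2–5 min. Each compound was run three times in one week and readings averaged.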

Rattus norvegicus [2] = assay: Antihypertensive activity against DOCA-salt induced hypertension in albino rat assessed as reduction in systolic blood pressure at 10 mg/kg, po after 900 mins by tail-cuff method; type: functional; settings: Artery, 15 h; procedure, shortened: as §1
Rattus norvegicus [3] = assay: Antihypertensive activity against DOCA-salt induced hypertension in albino rat assessed as reduction in systolic blood pressure at 10 mg/kg, po after 720 mins by tail-cuff method; type: functional; settings: Artery, 12 h; procedure, shortened: as §1
Rattus norvegicus [4] = assay: Antihypertensive activity against DOCA-salt induced hypertension in albino rat assessed as reduction in systolic blood pressure at 10 mg/kg, po after 30 mins by tail-cuff method; type: functional; settings: Artery, 0.5 h; procedure, shortened: as §1
Rattus norvegicus [5] = assay: Antihypertensive activity against DOCA-salt induced hypertension in albino rat assessed as reduction in systolic blood pressure at 10 mg/kg, po after 360 mins by tail-cuff method; type: functional; settings: Artery, 6 h; procedure, shortened: as §1
Rattus norvegicus [6] = assay: Antihypertensive activity against DOCA-salt induced hypertension in albino rat assessed as reduction in systolic blood pressure at 10 mg/kg, po after 15 mins by tail-cuff method; type: functional; settings: Artery, 0.25 h; procedure, shortened: as §1
Rattus norvegicus [7] = assay: Antihypertensive activity against DOCA-salt induced hypertension in albino rat assessed as reduction in systolic blood pressure at 10 mg/kg, po after 300 mins by tail-cuff method; type: functional; settings: Artery, 5 h; procedure, shortened: as §1
Rattus norvegicus [8] = assay: Antihypertensive activity against DOCA-salt induced hypertension in albino rat assessed as reduction in systolic blood pressure at 10 mg/kg, po after 240 mins by tail-cuff method; type: functional; settings: Artery, 4 h; procedure, shortened: as §1
Rattus norvegicus [9] = assay: Antihypertensive activity against DOCA-salt induced hypertension in albino rat assessed as reduction in systolic blood pressure at 10 mg/kg, po after 120 mins by tail-cuff method; type: functional; settings: Artery, 2 h; procedure, shortened: as §1
Rattus norvegicus [10] = assay: Antihypertensive activity against DOCA-salt induced hypertension in albino rat assessed as reduction in systolic blood pressure at 10 mg/kg, po after 600 mins by tail-cuff method; type: functional; settings: Artery, 10 h; procedure, shortened: as §1
Rattus norvegicus [11] = assay: Antihypertensive activity against DOCA-salt induced hypertension in albino rat assessed as reduction in systolic blood pressure at 10 mg/kg, po up to 360 mins by tail-cuff method; type: functional, organism-based; parameters: dose 10 mg/kg; settings: Artery; procedure, shortened: as §1
Rattus norvegicus [12] = assay: Antihypertensive activity against DOCA-salt induced hypertension in albino rat assessed as reduction in systolic blood pressure at 10 mg/kg, po after 180 mins by tail-cuff method; type: functional; settings: Artery, 3 h; procedure, shortened: as §1

Structure (SMILES) | inhibition in vivo at 10 mg/kg (Rattus norvegicus [1]) | inhibition in vivo at 10 mg/kg (Rattus norvegicus [2]) | inhibition in vivo at 10 mg/kg (Rattus norvegicus [3]) | inhibition in vivo at 10 mg/kg (Rattus norvegicus [4]) | inhibition in vivo at 10 mg/kg (Rattus norvegicus [5]) | inhibition in vivo at 10 mg/kg (Rattus norvegicus [6]) | inhibition in vivo at 10 mg/kg (Rattus norvegicus [7]) | inhibition in vivo at 10 mg/kg (Rattus norvegicus [8]) | inhibition in vivo at 10 mg/kg (Rattus norvegicus [9]) | inhibition in vivo at 10 mg/kg (Rattus norvegicus [10]) | Activity (Rattus norvegicus [11]) | inhibition in vivo at 10 mg/kg (Rattus norvegicus [12])
CC1=C(C(=O)Nc2ccc([N+](=O)[O-])cc2)C(c2cccc([N+](=O)[O-])c2)N=C(SCc2ccccc2)N1 (configuration not stated) | 7.7% | 14.9% | 17.5% | 4.1% | 32.5% | 2.6% | 25.6% | 21% | 10.3% | 27.2% | Active | 16.5%
COc1ccc(C2N=C(SCc3ccc(F)cc3)NC(C)=C2C(=O)Nc2ccc(F)cc2)cc1OC (configuration not stated) | 11.8% | 15.4% | 17% | 6.7% | 37.1% | 3.6% | 37.9% | 28.7% | 15.5% | 21% | Active | 22.2%
CC1=C(C(=O)Nc2ccc([N+](=O)[O-])cc2)C(c2cccc([N+](=O)[O-])c2)N=C(SCc2ccc(F)cc2)N1 (configuration not stated) | 7.2% | 15.4% | 20.1% | 4.1% | 36.1% | 2.6% | 27.2% | 22.6% | 13.4% | 30.3% | Active | 17.5%
CC1=C(C(=O)Nc2ccc(Br)cc2)C(c2ccc(Cl)cc2Cl)N=C(SCc2cccc(Cl)c2)N1 (configuration not stated) | 6.2% | 7.2% | 11.3% | 3.1% | 20.6% | 1.5% | 18.5% | 15.9% | 8.8% | 15.4% | Active | 11.9%
CC1=C(C(=O)Nc2ccc([N+](=O)[O-])cc2)C(c2ccc(Br)cc2)N=C(SCc2ccccc2Cl)N1 (configuration not stated) | 6.7% | 4.1% | 6.7% | 3.6% | 13.9% | 1.5% | 16.9% | 15.4% | 7.7% | 9.7% | Active | 11.3%
COc1ccc(C2N=C(SCc3ccccc3)NC(C)=C2C(=O)Nc2ccc(Br)cc2)cc1 (configuration not stated) | 5.6% | 5.6% | 7.2% | 2.6% | 18.6% | 1% | 16.4% | 13.3% | 8.2% | 11.3% | Active | 10.3%
CC1=C(C(=O)Nc2ccc([N+](=O)[O-])cc2)C(c2cccc([N+](=O)[O-])c2)N=C(SCc2cccc(Cl)c2)N1 (configuration not stated) | 8.2% | 10.8% | 12.9% | 4.1% | 21.6% | 2.6% | 21% | 17.9% | 12.4% | 19% | Active | 14.9%
CC1=C(C(=O)Nc2ccc(Br)cc2)C(c2ccc(Cl)cc2Cl)N=C(SCc2ccc(F)cc2)N1 (configuration not stated) | 16.9% | 23.1% | 27.3% | 7.7% | 40.7% | 3.6% | 38.5% | 36.4% | 22.7% | 33.3% | Active | 28.4%
COc1ccc(C2N=C(SCc3ccc(Cl)cc3)NC(C)=C2C(=O)Nc2ccc(F)cc2)cc1OC (configuration not stated) | 10.3% | 20% | 22.2% | 5.7% | 37.1% | 3.1% | 31.3% | 24.1% | 15.5% | 26.7% | Active | 20.1%
CC1=C(C(=O)Nc2ccc(Br)cc2)C(c2ccc(Cl)cc2Cl)N=C(SCc2ccccc2Cl)N1 (configuration not stated) | 11.8% | 16.4% | 20.6% | 5.7% | 38.1% | 3.1% | 36.4% | 28.7% | 16% | 24.6% | Active | 22.2%
CC1=C(C(=O)Nc2ccc([N+](=O)[O-])cc2)C(c2ccc(Br)cc2)N=C(SCc2ccc(F)cc2)N1 (configuration not stated) | 9.7% | 22.6% | 27.3% | 5.2% | 38.7% | 2.6% | 34.4% | 27.2% | 12.9% | 32.3% | Active | 17.5%
COc1ccc(C2N=C(SCc3ccccc3Cl)NC(C)=C2C(=O)Nc2ccc(F)cc2)cc1OC (configuration not stated) | 11.8% | 21% | 23.2% | 6.2% | 39.2% | 2.6% | 35.9% | 30.3% | 17% | 30.3% | Active | 25.3%
CC1=C(C(=O)Nc2ccc([N+](=O)[O-])cc2)C(c2ccc(Br)cc2)N=C(SCc2ccc(Cl)cc2)N1 (configuration not stated) | 10.8% | 19% | 29.4% | 6.2% | 39.2% | 3.1% | 37.9% | 29.7% | 13.9% | 34.4% | Active | 19.1%
CC1=C(C(=O)Nc2ccc([N+](=O)[O-])cc2)C(c2ccc(Br)cc2)N=C(SCc2ccccc2)N1 (configuration not stated) | 8.2% | 19.5% | 21.1% | 3.6% | 37.6% | 2.1% | 29.7% | 27.7% | 13.4% | 27.2% | Active | 19.6%
COC(=O)C1=C(C)NC(C)=C(C(=O)OC)C1c1ccccc1[N+](=O)[O-] [NIFEDIPINE] | 7.7% | 16.9% | 18.6% | 3.1% | 38.1% | 1.5% | 32.3% | 25.6% | 11.3% | 24.1% | Active | 17.5%
CC1=C(C(=O)Nc2ccc([N+](=O)[O-])cc2)C(c2ccc(Br)cc2)N=C(SCc2cccc(Cl)c2)N1 (configuration not stated) | 4.1% | 2.6% | 2.6% | 2.6% | 7.2% | 2.1% | 9.2% | 11.8% | 6.7% | 5.1% | Active | 9.3%
